Experiments:
[1] = Half life in Sprague-Dawley rat at 25 mg/kg, po; assay type: ADME, organism-based; set-up: dose 25 mg/kg, route oral; conditions: in vivo
Staphylococcus aureus = experiment: Antimicrobial activity against Staphylococcus aureus MRSA08-12 in peritonitis mouse model assessed as mortality of host at 5 mg/kg, iv as single dose relative to control; assay type: functional
How it was run: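 Outbred KM mice (20–25 g) infected i.p. with a 90–100% lethal dose (5 × 10^7 CFU/mL) in 0.5 mL brain heart infusion broth with 5% mucin. Single i.v. dose of 1.25–20 mg/kg in 20% DMSO, 0.1 mL. Ten mice per dose; daily monitoring for 14 days; ED50 from cumulative mortality by Bliss's method.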

Compound: CCCC[C@H](CN(O)C=O)C(=O)N1CC=C[C@H]1C(=O)Nc1ccc(F)c[n+]1[O-]
- half-life [1]: 1.82 h
- mortality at 5 mg/kg (Staphylococcus aureus): 60%
